The values below come from paper PMC3382646 (Journal of Computer-Aided Molecular Design, 2011).

This assay concerns the target T1, Bovine pancreatic trypsin (Bos taurus, UniProt P00760).
T1 sequence (P00760 24-246): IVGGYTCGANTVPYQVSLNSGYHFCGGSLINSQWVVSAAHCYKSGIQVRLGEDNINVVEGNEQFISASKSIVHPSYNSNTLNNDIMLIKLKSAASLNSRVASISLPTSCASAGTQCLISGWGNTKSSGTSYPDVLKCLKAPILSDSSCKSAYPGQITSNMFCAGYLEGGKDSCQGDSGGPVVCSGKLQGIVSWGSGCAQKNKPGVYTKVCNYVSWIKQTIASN
Description: X-ray crystallography of fragments soaked into trypsin crystals. The conditions noted are these: two-step soak, 24-48 h each, crystals in P212121, pH 5.8. In a few lines: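 Crystals soaked in DMSO-derived fragment/cryoprotectant mix, then transferred to fresh mix. At least two crystals per soak, liquid-nitrogen cooled; synchrotron, 181 × 1° frames, 1–3 s. Automated processing, ligand placed in active-site density, manual rebuilding.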

Regarding `NCc1cccc(N2CCCC2)c1` [CC 38513], the Soaked fragment density entry was “Yes”.
